Test results from ChEMBL document CHEMBL1157743, “Mitotic arrest induced by a novel family of DNA topoisomerase II inhibitors” (J Med Chem, 2010).

Tests used:
HBL-100 = experiment: Antiproliferative activity against human HBL100 cells after 48 hrs by SRB assay; assay type: functional; conditions: HBL-100, 48 h
Outline: (§1)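 Human solid tumor lines and three immortalized nontumor lines in culture, exposed to the test agent. Read-out is growth inhibition, reported as GI50 (μM).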

SW1573 = experiment: Antiproliferative activity against human SW1573 cells after 48 hrs by SRB assay; assay type: functional; conditions: SW1573, 48 h; outline: as §1

| SMILES | GI50 (SW1573) [nM] | GI50 (HBL-100) [nM] |
| --- | --- | --- |
| CC1CCC(C(C)C)C(OC(=O)C#CC(O/C=C/C(=O)OC2CC(C)CCC2C(C)C)C(C)C)C1 (stereo not drawn) | > 100000 | > 100000 |
| CCCCCC(C#CC(=O)OC)O/C=C/C(=O)OC (stereo not drawn) | 1700 | 1900 |
| CCOC(=O)C#CCO/C=C/C(=O)OC | 1800 | 2400 |
| COC(=O)/C=C/OC(C#CC(=O)O)C(C)(C)C (stereo not drawn) | > 100000 | > 100000 |
| CCOC(=O)C#CC(C[C@@H](C)CCC=C(C)C)O/C=C/C(=O)OCC (stereo partly drawn) | 2600 | 2600 |
| COC(=O)C#CC(O/C=C/C(=O)OC)C1CC1 (stereo not drawn) | 1800 | 250 |
| COC(=O)C#CC(C)O/C=C/C(=O)OC (stereo not drawn) | 1700 | 300 |
| COC(=O)C#CC(O/C=C/C(=O)OC)C1CCCCC1 (stereo not drawn) | 2100 | 2500 |

These reach a lower GI50 (SW1573). Values come first.

| GI50 (SW1573) [nM] | SMILES | GI50 (HBL-100) [nM] |
| --- | --- | --- |
| 1200 | COC(=O)C#CC(O/C=C/C(=O)OC)C(C)c1ccccc1 (stereo not drawn) | 490 |
| 540 | CCC(C#CC(=O)OC)O/C=C/C(=O)OC (stereo not drawn) | 320 |
| 320 | CCCC(C#CC(=O)OC)O/C=C/C(=O)OC (stereo not drawn) | 270 |
| 910 | CCC(C)C(C#CC(=O)OC)O/C=C/C(=O)OC (stereo not drawn) | 340 |
| 750 | COC(=O)C#CC(O/C=C/C(=O)OC)C(C)C (stereo not drawn) | 450 |
| 380 | COC(=O)C#CC(CC(C)C)O/C=C/C(=O)OC (stereo not drawn) | 330 |
